Screening results: PubChem, several laboratories
In the library only some 2.3% were active in any assay of this set; here they are far more common.
HNF4A DNA FP: change in binding of human HNF4 alpha to DNA. HNF4a-FITC DNA binding, fluorescence polarization, 1 h. AID 1224865. activity change, % at 10 µM. 360,000 tested, 0.3% active; in the data active means activity change above about 30%, passing the limit was not always enough
Myeloid diff 2: myeloid differentiation induction; AID 624256; 360,000 tested, 1% active; ER-HoxA9 myeloid progenitors, lysozyme-GFP differentiation, flow cytometry; calls only at 10 µM;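 active means normalized GFP-positive differentiation at or above the plate's own cutoff, the solvent-only control mean plus 3 SD; inconclusive means no clear call, values can overlap the other calls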;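 further: cells exposed to compound for four days before flow analysis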
Rpn11 block: Rpn11 (human) deubiquitinase inhibition. human 26S proteasome, Ub4-pepOG fluorescence polarization; 20S core pre-blocked with epoxomicin. inhibition, % at 20 µM. 360,000 tested, 0.59% active. AID 588493;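 active means inhibition at 20 µM, scaled to each plate's controls, above about 33%, limit read from the data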
CSN deneddyl inh: inhibitors of human CSN-mediated cullin deneddylation; AID 651999; Purified CSN, SCF-Nedd8-OG deneddylation, fluorescence polarization; inhibition, % at 12.5 µM; 360,000 tested, 0.38% active; Q92905;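 active means pattern-corrected inhibition above about 35%, with an unprinted fluorescence ratio check between 0.5 and 1.5, limit read from the data, passing the limit was not always enough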;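 further: 0% = enzyme with substrate and 100% = substrate without enzyme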
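Material: human Csn5 produced in HEK293T cells; Input: enzyme 0.24 nM; Reagent: SCFSkp2-Nedd8OG substrate at 10 nM final; Dosing: 12.5 µM compound; Incubation: 90 min reaction at room temperature; Detection: fluorescence polarization of the substrate; Evaluation: % inhibition of substrate cleavage by Csn5; Control set: substrate-only high control, full reaction low control.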
TPT1 inh: C. albicans TPT1 enzyme inhibition; recombinant caTPT1, FP RNA substrate dephosphorylation; inhibition, % at 5 µM; 300,000 tested, 0.81% active; AID 1962;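 active means inhibition above the mean of all tested compounds plus 3 SD, set per screening campaign, cut at about 24% in these data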;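 further: plate controls were DMSO alone for no effect and ferristatin control at 100 nM for full effect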
Rpn11 confirm: Rpn11 inhibition confirmation, single concentration; shares compounds with Rpn11 block; inhibition, % at 20 µM; purified human 26S proteasome, Ub4-pepOG fluorescence polarization; proteasome pretreated with epoxomicin; 1,900 tested, 29% active; AID 602318
MMP-2 counter: blocks human MMP-2, flagging nonselective RPN11 hits; recombinant MMP-2, FRET peptide cleavage fluorescence; inhibition, % at 20 µM; shares compounds with Rpn11 block; 1,900 tested, 4% active;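 further: human MMP-2 activated beforehand with APMA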
Thrombin FP: thrombin (bovine) inhibition counter-screen; inhibition, % at 20 µM; bovine thrombin cleavage of Ub4-pepOG, fluorescence polarization; AID 602333; 1,900 tested, 13% active; shares compounds with Rpn11 block;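 active means mean inhibition at least 40% at 20 µM, or signal 3 deviations below plate average, so some actives read negative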;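 further: plate controls were thrombin with DMSO for no effect and buffer wells lacking thrombin for full effect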
Target sequence (P00735 whole entry, looked up): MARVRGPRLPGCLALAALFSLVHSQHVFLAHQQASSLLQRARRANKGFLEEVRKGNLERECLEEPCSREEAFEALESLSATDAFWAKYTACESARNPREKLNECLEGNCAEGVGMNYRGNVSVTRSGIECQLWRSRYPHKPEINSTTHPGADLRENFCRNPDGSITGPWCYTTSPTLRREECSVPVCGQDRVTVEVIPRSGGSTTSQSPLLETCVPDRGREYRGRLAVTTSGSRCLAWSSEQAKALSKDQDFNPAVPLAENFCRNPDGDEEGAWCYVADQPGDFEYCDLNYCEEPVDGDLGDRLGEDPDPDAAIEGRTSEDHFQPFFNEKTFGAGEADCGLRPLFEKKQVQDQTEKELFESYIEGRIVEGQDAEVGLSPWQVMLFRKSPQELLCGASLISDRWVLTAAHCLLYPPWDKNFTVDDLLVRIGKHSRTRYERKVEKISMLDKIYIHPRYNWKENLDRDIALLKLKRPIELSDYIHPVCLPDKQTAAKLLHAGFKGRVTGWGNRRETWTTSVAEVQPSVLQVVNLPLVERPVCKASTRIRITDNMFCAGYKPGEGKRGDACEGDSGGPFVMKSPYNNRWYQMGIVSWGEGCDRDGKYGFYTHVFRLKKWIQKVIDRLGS
* = called active by the depositor; i = inactive; ? = inconclusive; / = no result shown; + = active, no number. Unless noted, no stated cut-off is given here; in the data, active means inhibition above about 40%; inactive means the rest.

SMILES	HNF4A DNA FP	Myeloid diff 2	Rpn11 block	CSN deneddyl inh	TPT1 inh	Rpn11 confirm	MMP-2 counter	Thrombin FP
Cc1cc(C)c2c(N)c3cccc(C)c3nc2n1	-5	?	67*	10	12	54*	-29	8
CCC(C(=O)Nc1c(C)cccc1C)n1c(-c2ccc(=O)[nH]c2)nc2ccccc21 (stereo not drawn)	3	i	/	-6	/	/	/	/
COc1cc(/C=C/c2[nH]c(=O)[nH]c(=O)c2[N+](=O)[O-])ccc1OCCC(C)C	1	i	56*	0	-4	28	-20	-20
O=C(c1ccncc1)N1CCN(C(=O)c2ccco2)CC1	-2	i	-1	1	-3	/	/	/
CCN(CC)S(=O)(=O)c1cccc(NC(=O)COc2ccc(F)cc2Br)c1	-4	i	46*	-2	-1	1	26	-3
Cc1cc(C(F)(F)F)nc(SCCN2CCOCC2)c1C#N	29	i	44*	19	9	50*	-13	29
Cc1nn(Cc2ccccc2)c(Cl)c1C(=O)OCc1nnc(-c2ccccc2)o1	2	i	0	4	-1	/	/	/
C/C(=N\Nc1ccccc1[N+](=O)[O-])c1ccc(N2CCOCC2)cc1	-2	i	-5	-2	-2	/	/	/
COCCCNCCOc1ccccc1-c1ccccc1	-1	i	-6	-7	3	/	/	/
Cc1cc(C(=O)COc2ccc(F)cc2Br)c(C)n1C	0	i	-3	-4	-1	/	/	/
COc1ccccc1Cc1c(-c2ccc(Cl)cc2)nc2c(Cl)cc(C(F)(F)F)cn12	11	i	/	2	/	/	/	/
Cc1cc(/C=C2\C(=N)N3N=C(c4ccco4)SC3=NC2=O)c(C)n1Cc1ccccc1	-12	i	10	14	13	/	/	/
NS(=O)(=O)c1ccc(-c2ccc(C=O)o2)cc1	1	i	6	-7	2	/	/	/
COc1ccc(S(=O)(=O)N2CCCOC2CNC(=O)C(=O)NCc2cccnc2)cc1 (stereo not drawn)	3	i	3	0	-5	/	/	/
O=C(Cn1cc(Cl)c([N+](=O)[O-])n1)NCCC1=CCCCC1	-2	i	1	-4	-3	/	/	/
COC(=O)c1[nH]c2ccc(C)cc2c1NC(=O)CN1CCCc2ccccc21	11	i	66*	2	15	48*	-143	7
CC1=NN(c2ccccc2)C(c2ccco2)C1 (stereo not drawn)	4	i	0	-2	/	/	/	/
O=C(/C=C/c1cccc([N+](=O)[O-])c1)N1CCN(Cc2ccc3c(c2)OCO3)CC1	-2	i	5	-14	-2	/	/	/
Cc1ccc(S(=O)(=O)c2c(N)n(NC(=O)c3ccco3)c3nc4ccccc4nc23)cc1	29	i	39*	8	4	5	-45	-3
C#CCOCCOCCOCCNc1nc(N2CCN(C(=O)CCCCCCCCCCNC(=O)[C@H](CO)n3cc(CCCSC)nn3)CC2)nc(N2CCN(C(=O)CCCCCCCCCCNC(=O)[C@H](CCCCN)n3cc(C[C@@H](C)CC)nn3)CC2)n1	/	/	/	/	-3	/	/	/
CCC(C)NC(=O)Cn1c(=O)n(-c2ccccc2)c(=O)c2ccc(C(=O)NCc3ccco3)cc21 (stereo not drawn)	2	i	-12	2	-1	/	/	/
O=C(COC(=O)CCNS(=O)(=O)c1ccc(Cl)cc1)Nc1ccccc1OC(F)F	40*	i	89*	-2	/	-21	-38	-24
CC(C)(C)c1ccc(C(=O)Nc2nnc(Cc3c[nH]c4ccccc34)s2)cc1	0	i	5	11	3	/	/	/
Nc1ccccc1C=C1Cc2ccccc2C1=O	-3	i	19	9	/	/	/	/
CCOC(=O)c1nc2cc3n(c(CC(C)C)c-2c1C)CC(C)=C3C	14	+	56*	9	13	18	6	14
SMILES	HNF4A DNA FP	Myeloid diff 2	Rpn11 block	CSN deneddyl inh	TPT1 inh	Rpn11 confirm	MMP-2 counter	Thrombin FP
Cc1nc2ccc(NC(=O)[C@@H](NC(=O)c3c(F)cccc3F)C(C)C)cc2s1	32	i	50*	9	/	58*	-43	70*
N#C/C(=C\c1ccc(OC(=O)c2ccc(Cl)s2)cc1)c1nc2ccccc2[nH]1	-7	i	49*	4	-3	-12	0	-33
O=C(/C=C/c1ccccc1)Nc1scc(-c2ccccc2)c1C(=O)O	3	i	0	-7	/	/	/	/
Cc1ccc(CCNC(=O)c2coc3nc4ccccc4nc23)cc1	12	i	41*	3	14	30	-30	-33
Cc1ccc(C(=O)COC(=O)c2cc(=O)[nH]c3ccccc23)cc1C	-2	i	100*	20	-6	59*	13	4
N#Cc1cc2cc3c(cc2nc1N1CCCCC1)OCCO3	0	i	8	2	0	/	/	/
O=C(COC(=O)c1ccc(O)cc1)Nc1ccc(N2CCCCC2)cc1	-3	i	56*	3	-2	1	2	-2
Nc1nc2ccc(Cl)cc2cc1C(=O)NCc1ccc(Oc2ccccc2)cc1	4	i	/	-1	/	/	/	/
CC(CC(=O)N1CCN(c2ccc(C(F)(F)F)cn2)CC1)n1ccnc1 (stereo not drawn)	-4	i	-5	-4	-3	/	/	/
N#CC(C#N)=C1C=C2C=C(N3CCCCCC3)CCC2CC1 (stereo not drawn)	-94	i	/	-78	/	/	/	/
O=C(CN1C(=O)c2ccccc2S1(=O)=O)NCCSc1ccccc1	-2	i	41*	5	-1	-7	-26	-19
COc1cccc2sc(Nc3nc4ccc(NC(C)=O)cc4s3)nc12	28	i	41*	27	0	25	2	2
COc1ccc(O)c(C(=O)c2cnn(C(=O)c3ccc(C)cc3)c2)c1	23	i	96*	12	/	-3	-34	-11
CCOP(=O)(c1ccccc1)c1nc(-c2ccc(F)cc2)oc1N1CCCCC1 (stereo not drawn)	-1	i	126*	4	1	-6	-20	-16
O=C(Nc1ccc(Cl)cc1)Nc1ccccc1Sc1ncc([N+](=O)[O-])s1	0	?	44*	11	11	-9	30	-19
CC(C)(CO)NCC(=O)Nc1cc(C(F)(F)F)cc(NC(=O)CNC(C)(C)CO)c1Cl	-1	i	7	7	-2	/	/	/
CCOc1ccc2nc(NC(=O)Cn3[nH]c(=O)c4ccccc4c3=O)sc2c1	33	i	68*	14	21	56*	-4	25
